Test results reported in ChEMBL document CHEMBL1148568, “Synthesis and biological evaluation of 3-ethylidene-1,3-dihydro-indol-2-ones as novel checkpoint 1 inhibitors” (Bioorg Med Chem Lett, 2006).
One block for each compound: values may come before it.

Assays:
HeLa [1] = assay: Antiproliferative activity against human HeLa cells by MTS assay in the presence of doxorubicin; format: functional, cell-based
[2] = biological target: MAP kinase-activated protein kinase 2 (Homo sapiens, UniProt P49137); assay: Inhibitory activity against MAPKAP2
Casein kinase II = Casein kinase II (Homo sapiens, UniProt P19784+P67870+P68400); assay: Inhibitory activity against CK2; format: protein-complex assay
[3] = biological target: Proto-oncogene tyrosine-protein kinase Src (Homo sapiens, UniProt P12931); assay: Inhibitory activity against SRC
[4] = biological target: T1, Serine/threonine-protein kinase Sgk1 (Homo sapiens, UniProt O00141); assay: Inhibitory activity against SGK
T1 sequence (O00141 whole entry): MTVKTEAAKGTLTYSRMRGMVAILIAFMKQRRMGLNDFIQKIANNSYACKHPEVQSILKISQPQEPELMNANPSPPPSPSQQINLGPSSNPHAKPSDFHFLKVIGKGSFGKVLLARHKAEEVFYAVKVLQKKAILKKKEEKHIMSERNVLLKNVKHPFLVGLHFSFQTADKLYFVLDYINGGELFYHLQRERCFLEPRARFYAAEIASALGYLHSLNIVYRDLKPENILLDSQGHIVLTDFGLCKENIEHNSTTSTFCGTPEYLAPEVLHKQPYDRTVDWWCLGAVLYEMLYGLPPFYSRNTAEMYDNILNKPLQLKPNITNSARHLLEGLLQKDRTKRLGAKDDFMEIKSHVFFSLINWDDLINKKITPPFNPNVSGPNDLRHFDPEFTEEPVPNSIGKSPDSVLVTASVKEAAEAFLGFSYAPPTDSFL

[5] = biological target: T2, Serine/threonine-protein kinase Chk1 (Homo sapiens, UniProt O14757); assay: Inhibitory activity against Chk1
T2 sequence (O14757 whole entry): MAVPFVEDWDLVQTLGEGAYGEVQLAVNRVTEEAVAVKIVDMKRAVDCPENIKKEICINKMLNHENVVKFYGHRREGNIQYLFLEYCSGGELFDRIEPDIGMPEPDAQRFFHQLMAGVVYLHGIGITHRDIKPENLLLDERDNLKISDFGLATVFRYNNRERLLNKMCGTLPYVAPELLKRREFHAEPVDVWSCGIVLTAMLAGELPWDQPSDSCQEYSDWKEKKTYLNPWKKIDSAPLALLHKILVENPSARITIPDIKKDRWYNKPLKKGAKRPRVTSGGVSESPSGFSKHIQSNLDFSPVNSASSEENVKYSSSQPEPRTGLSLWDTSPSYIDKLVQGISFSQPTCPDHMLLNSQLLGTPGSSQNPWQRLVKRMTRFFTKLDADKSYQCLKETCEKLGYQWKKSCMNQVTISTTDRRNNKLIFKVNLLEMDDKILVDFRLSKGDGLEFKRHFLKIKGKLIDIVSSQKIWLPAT

HeLa [6] = assay: Antiproliferative activity against human HeLa cells by MTS assay; format: functional, cell-based
Procedure, shortened: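 p53-deficient human cervical cancer HeLa cells were treated with the test compound alone over varying concentrations. Proliferation was read out by MTS, and the antiproliferative EC50 was determined.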

[7] = biological target: Serine/threonine-protein kinase Chk2 (Homo sapiens, UniProt O96017); assay: Inhibitory activity against Chk2
[8] = biological target: Cyclin-dependent kinase 1 (Homo sapiens, UniProt P06493); assay: Inhibitory activity against CDC2
Angiopoietin-1 receptor = Angiopoietin-1 receptor (Homo sapiens, UniProt Q02763); assay: Inhibitory activity against Tie2
[9] = biological target: Protein kinase C delta type (Homo sapiens, UniProt Q05655); assay: Inhibitory activity against PKC delta
[10] = biological target: Epidermal growth factor receptor (Homo sapiens, UniProt P00533); assay: Inhibitory activity against EGFR
[11] = biological target: Protein kinase C gamma type (Homo sapiens, UniProt P05129); assay: Inhibitory activity against PKC gamma

Cyclin-dependent kinase 1, sequence (P06493 whole entry): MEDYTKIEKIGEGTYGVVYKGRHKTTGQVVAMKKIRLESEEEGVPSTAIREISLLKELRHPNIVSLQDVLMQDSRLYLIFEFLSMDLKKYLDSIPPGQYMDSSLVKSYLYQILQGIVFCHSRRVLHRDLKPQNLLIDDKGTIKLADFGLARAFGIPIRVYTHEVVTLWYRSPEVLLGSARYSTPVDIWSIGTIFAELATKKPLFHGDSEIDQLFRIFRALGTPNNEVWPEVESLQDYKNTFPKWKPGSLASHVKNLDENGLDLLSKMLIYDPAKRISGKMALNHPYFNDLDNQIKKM
Proto-oncogene tyrosine-protein kinase Src, sequence (P12931 2-536 limits assumed): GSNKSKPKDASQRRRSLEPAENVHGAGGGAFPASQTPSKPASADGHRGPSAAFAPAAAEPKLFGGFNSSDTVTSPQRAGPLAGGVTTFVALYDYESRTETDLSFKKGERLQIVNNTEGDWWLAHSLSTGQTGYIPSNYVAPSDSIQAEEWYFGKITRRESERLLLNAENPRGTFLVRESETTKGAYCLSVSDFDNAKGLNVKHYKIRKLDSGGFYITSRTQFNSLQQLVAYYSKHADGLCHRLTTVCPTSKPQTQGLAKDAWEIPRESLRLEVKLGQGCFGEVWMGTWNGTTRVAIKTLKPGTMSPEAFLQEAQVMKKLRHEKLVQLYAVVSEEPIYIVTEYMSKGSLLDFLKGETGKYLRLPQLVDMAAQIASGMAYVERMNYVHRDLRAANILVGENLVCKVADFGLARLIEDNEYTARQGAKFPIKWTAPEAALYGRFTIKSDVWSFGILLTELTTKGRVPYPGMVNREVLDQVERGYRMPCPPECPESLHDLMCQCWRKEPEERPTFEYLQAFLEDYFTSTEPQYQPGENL
Serine/threonine-protein kinase Chk2, sequence (O96017 whole entry): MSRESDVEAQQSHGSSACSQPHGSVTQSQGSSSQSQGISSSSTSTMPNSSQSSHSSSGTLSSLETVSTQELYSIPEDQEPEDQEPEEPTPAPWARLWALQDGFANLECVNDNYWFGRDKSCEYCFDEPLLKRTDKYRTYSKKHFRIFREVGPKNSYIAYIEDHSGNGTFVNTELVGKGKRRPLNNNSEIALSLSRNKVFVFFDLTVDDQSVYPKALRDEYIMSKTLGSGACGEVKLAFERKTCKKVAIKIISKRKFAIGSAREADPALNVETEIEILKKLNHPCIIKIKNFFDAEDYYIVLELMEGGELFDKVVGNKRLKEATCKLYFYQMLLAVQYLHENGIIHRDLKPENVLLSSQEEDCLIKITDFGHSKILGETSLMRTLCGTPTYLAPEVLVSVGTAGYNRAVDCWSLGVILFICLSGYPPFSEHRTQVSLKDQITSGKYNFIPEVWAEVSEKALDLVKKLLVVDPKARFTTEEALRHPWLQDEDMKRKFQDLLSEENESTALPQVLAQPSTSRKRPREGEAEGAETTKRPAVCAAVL
Casein kinase II, sequence (P67870 whole entry): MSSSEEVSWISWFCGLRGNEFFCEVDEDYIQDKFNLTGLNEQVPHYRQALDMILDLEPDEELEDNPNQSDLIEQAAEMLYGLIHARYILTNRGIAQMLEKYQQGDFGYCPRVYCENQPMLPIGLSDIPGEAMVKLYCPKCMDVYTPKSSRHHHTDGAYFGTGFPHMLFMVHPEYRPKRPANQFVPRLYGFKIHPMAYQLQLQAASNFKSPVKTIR
Casein kinase II, sequence (P68400 whole entry): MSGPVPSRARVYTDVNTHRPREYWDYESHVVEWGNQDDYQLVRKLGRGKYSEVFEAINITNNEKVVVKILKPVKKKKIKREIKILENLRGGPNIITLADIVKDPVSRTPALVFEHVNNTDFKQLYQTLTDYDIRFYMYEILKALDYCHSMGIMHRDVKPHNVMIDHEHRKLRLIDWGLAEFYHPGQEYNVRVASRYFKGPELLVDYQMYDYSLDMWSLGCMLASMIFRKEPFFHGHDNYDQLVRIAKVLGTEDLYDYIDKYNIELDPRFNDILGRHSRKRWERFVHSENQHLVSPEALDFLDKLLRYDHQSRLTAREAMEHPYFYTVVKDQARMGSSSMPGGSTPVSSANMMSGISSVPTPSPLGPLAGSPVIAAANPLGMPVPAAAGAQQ
Casein kinase II, sequence (P19784 whole entry): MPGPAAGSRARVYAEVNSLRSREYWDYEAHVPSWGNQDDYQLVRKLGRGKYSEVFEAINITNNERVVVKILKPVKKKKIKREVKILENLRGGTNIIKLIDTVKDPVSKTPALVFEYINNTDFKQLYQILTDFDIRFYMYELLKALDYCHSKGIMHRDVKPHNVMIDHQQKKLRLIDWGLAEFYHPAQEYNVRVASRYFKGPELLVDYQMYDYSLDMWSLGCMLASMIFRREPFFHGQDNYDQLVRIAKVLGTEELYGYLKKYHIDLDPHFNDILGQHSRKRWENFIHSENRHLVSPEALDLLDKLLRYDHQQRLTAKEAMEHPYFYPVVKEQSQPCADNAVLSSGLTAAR
Epidermal growth factor receptor, sequence (P00533 whole entry): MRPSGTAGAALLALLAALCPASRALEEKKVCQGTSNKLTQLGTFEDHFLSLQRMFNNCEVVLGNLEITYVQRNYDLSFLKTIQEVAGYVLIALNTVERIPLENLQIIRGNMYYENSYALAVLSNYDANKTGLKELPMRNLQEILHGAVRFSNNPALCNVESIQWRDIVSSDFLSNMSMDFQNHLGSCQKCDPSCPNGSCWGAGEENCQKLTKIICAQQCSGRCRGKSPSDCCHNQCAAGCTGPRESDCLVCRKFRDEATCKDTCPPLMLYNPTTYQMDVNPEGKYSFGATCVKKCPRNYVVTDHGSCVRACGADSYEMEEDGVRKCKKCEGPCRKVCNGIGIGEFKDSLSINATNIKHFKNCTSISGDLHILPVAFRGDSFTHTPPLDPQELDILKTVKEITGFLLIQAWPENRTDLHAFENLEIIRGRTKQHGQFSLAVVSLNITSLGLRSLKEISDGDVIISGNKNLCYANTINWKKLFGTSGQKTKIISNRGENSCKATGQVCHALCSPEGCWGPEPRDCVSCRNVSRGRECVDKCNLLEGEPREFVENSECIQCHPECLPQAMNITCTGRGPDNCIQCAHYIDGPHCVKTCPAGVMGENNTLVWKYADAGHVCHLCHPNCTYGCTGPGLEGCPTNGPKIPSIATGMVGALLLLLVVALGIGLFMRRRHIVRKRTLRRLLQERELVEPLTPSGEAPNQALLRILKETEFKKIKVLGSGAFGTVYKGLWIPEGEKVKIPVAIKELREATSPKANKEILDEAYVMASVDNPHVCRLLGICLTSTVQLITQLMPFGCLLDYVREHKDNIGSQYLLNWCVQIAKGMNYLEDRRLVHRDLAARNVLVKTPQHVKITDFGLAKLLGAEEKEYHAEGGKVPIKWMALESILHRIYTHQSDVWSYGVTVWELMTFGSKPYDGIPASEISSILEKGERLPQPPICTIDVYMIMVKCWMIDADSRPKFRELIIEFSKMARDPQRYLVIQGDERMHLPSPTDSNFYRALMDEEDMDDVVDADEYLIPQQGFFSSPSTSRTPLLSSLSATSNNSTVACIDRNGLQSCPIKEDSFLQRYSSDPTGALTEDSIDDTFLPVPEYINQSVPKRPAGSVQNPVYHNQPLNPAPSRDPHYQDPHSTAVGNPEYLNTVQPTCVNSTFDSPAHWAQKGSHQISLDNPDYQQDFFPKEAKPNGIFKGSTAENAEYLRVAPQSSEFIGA
Angiopoietin-1 receptor, sequence (Q02763 whole entry): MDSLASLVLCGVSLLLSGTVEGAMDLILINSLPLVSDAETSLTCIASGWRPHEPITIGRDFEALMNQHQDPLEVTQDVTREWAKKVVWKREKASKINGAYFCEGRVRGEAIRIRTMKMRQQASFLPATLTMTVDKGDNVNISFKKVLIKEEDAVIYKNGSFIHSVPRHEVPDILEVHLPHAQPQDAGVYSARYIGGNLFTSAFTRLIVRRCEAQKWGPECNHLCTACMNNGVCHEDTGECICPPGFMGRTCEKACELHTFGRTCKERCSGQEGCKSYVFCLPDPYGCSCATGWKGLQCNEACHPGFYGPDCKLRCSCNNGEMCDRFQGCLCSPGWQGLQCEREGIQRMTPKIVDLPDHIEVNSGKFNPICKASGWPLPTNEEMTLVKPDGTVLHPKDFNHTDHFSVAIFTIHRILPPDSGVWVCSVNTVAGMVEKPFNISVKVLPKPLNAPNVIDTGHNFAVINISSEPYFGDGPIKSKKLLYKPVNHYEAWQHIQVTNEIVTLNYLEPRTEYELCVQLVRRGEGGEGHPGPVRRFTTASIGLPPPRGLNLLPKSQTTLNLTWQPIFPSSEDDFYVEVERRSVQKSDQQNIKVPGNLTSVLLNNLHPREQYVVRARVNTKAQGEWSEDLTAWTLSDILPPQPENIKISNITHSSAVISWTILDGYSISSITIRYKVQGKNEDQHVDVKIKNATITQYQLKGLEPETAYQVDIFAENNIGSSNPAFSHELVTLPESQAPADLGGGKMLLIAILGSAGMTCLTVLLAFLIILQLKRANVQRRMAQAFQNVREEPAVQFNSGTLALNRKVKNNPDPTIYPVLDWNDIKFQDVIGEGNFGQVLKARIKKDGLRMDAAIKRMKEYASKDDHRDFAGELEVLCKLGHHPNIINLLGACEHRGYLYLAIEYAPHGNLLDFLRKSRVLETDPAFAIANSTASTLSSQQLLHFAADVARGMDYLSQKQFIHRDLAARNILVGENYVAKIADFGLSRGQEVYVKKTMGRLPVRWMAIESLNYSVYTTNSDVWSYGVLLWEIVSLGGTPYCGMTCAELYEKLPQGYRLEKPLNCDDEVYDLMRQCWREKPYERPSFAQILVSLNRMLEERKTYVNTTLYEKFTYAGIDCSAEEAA

- EC50 (HeLa [1]): 180 nM
- IC50 [2]: > 50000 nM
- IC50 (Casein kinase II): 41700 nM
- IC50 [3]: 2380 nM
- IC50 [4]: > 50000 nM
- IC50 [5]: 4 nM
- EC50 (HeLa [6]): 10 nM
- IC50 [7]: 22700 nM
- IC50 [8]: 454 nM
SMILES: COc1cc(-c2ccc3c(c2)NC(=O)/C3=C\c2c[nH]c3ncccc23)ccc1O

- IC50 [5]: 10 nM
SMILES: COc1cc(O)ccc1-c1ccc2c(c1)NC(=O)/C2=C\c1cc[nH]c1

- IC50 [5]: 29 nM
SMILES: O=C1Nc2cc(-c3ccc(O)cc3)ccc2/C1=C/c1cc[nH]c1

- IC50 [5]: > 10000 nM
SMILES: Cc1ccc(-c2ccc3c(c2)NC(=O)/C3=C\c2cc[nH]c2)cc1

- IC50 [5]: 1310 nM
SMILES: COc1cc(-c2ccc3c(c2)NC(=O)/C3=C\c2c[nH]c3c(C)cccc23)ccc1O

- IC50 [5]: 1030 nM
SMILES: Nc1ccc(-c2ccc3c(c2)NC(=O)/C3=C\c2cc[nH]c2)cc1

- IC50 [5]: 445 nM
SMILES: COc1cc(-c2ccc3c(c2)NC(=O)/C3=C\c2c[nH]c3nc(C#N)ccc23)ccc1O

SMILES: COc1cc(-c2ccc3c(c2)NC(=O)/C3=C\c2ncc[nH]2)ccc1O
- IC50 [3]: > 50000 nM
- IC50 (Angiopoietin-1 receptor): 23300 nM
- IC50 [9]: > 50000 nM
- IC50 [10]: > 50000 nM
- IC50 [4]: 1500 nM
- IC50 [11]: > 50000 nM
- IC50 [5]: 18 nM
- IC50 [7]: 14600 nM
- IC50 [8]: 251 nM

- IC50 [5]: > 10000 nM
SMILES: COc1cc(-c2ccc3c(c2)NC(=O)/C3=C\c2[nH]c(C)cc2-c2ccccc2)ccc1O

- IC50 [5]: 2840 nM
SMILES: COc1cc(-c2ccc3c(c2)/C(=C/c2ccc[nH]2)C(=O)N3)ccc1O

- IC50 [5]: 47 nM
SMILES: COc1cc(-c2ccc3c(c2)NC(=O)/C3=C\c2[nH]c(C)c(CCO)c2C)ccc1O

- IC50 [5]: 1280 nM
SMILES: COc1cc(-c2ccc3c(c2)NC(=O)/C3=C\c2[nH]c(C)c(CN(C)C)c2C(C)C)ccc1O

- IC50 [5]: > 10000 nM
SMILES: O=C1Nc2cc(-c3ccc(F)c(F)c3)ccc2/C1=C/c1cc[nH]c1

- IC50 [5]: 3460 nM
SMILES: COc1cc(-c2ccc3c(c2)NC(=O)/C3=C\c2[nH]c(C)cc2C(C)C)ccc1O

- IC50 [5]: 75 nM
SMILES: COC(=O)CCc1c(C)[nH]c(/C=C2\C(=O)Nc3cc(-c4ccc(O)c(OC)c4)ccc32)c1C

- IC50 [5]: > 50000 nM
SMILES: COc1cc(-c2ccc3c(c2)/C(=C/c2c[nH]c4ccccc24)C(=O)N3)ccc1O

- IC50 [5]: 120 nM
SMILES: COc1cc(-c2ccc3c(c2)NC(=O)/C3=C\c2[nH]c(C)cc2C)ccc1O

SMILES: COc1cc(-c2ccc3c(c2)NC(=O)/C3=C\c2ccc[nH]2)ccc1O
- IC50 [2]: > 50000 nM
- IC50 (Casein kinase II): > 50000 nM
- IC50 [3]: > 50000 nM
- IC50 (Angiopoietin-1 receptor): > 50000 nM
- IC50 [9]: > 50000 nM
- IC50 [10]: > 50000 nM
- IC50 [4]: > 50000 nM
- IC50 [11]: > 50000 nM
- IC50 [7]: 21700 nM
- IC50 [8]: > 50000 nM

- IC50 [5]: > 50000 nM
SMILES: COc1cc(-c2ccc3c(c2)NC(=O)/C3=C\c2cccc(OC)c2OC)ccc1O

- IC50 [5]: > 10000 nM
SMILES: O=C1Nc2cc(-c3ccc(OC(F)(F)F)cc3)ccc2/C1=C/c1cc[nH]c1

- IC50 [5]: 25 nM
SMILES: COc1cc(-c2ccc3c(c2)NC(=O)/C3=C\c2cc[nH]c2)ccc1O

- IC50 [5]: > 50000 nM
SMILES: COc1cc(-c2ccc3c(c2)/C(=C/c2cccc(OC)c2OC)C(=O)N3)ccc1O

- IC50 [5]: > 10000 nM
SMILES: COc1cc(-c2ccc3c(c2)NC(=O)/C3=C\c2cc[nH]c2)cc(OC)c1OC

- IC50 [5]: 3460 nM
SMILES: COc1cc(-c2ccc3c(c2)/C(=C/c2c[nH]c4c(C)cccc24)C(=O)N3)ccc1O

- IC50 [5]: 92 nM
SMILES: COc1cc(-c2ccc3c(c2)NC(=O)/C3=C\c2c[nH]c3ccccc23)ccc1O

- IC50 [5]: 3970 nM
SMILES: COc1cc(-c2ccc3c(c2)NC(=O)/C3=C\C2CCCN2)ccc1O (stereo unspecified)
